Holding throughout (format): functional, cell-based
The subject of assay [1] is HL-60. Kind of assay: Cytotoxicity against human HL-60 cells at 20 nM assessed as decrease in cell viability in combination with 50 nM JQ-1 measured after 24 hrs by MTT assay. (Tetrazolium assays rely on reduction of a dye to a coloured formazan, in cell work by metabolically active cells.)
Assay [2] concerns KG-1a. Kind of assay: Induction of myeloid differentiation in human KG-1a cells at 50 nM in combination with 20 nM chaetocin measured after 12 hrs by Liu's staining method. The procedure, abridged: (§1)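 Cells received single epigenetic inhibitors or combinations and were collected by cytospin. After Liu's staining (reagent A 1 min, reagent B 2.5 min), differentiated cells were counted under a light microscope. Mean ± s.e. of three independent experiments.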

The test system of assay [3] is U-937. Kind of assay: Cytotoxicity against human U-937 cells at 20 nM assessed as decrease in cell viability in combination with 50 nM JQ-1 measured after 24 hrs by MTT assay.
Assay [4] deals with KG-1a. Kind of assay: Cytotoxicity against human KG-1a cells at 20 nM assessed as decrease in cell viability in combination with 50 nM JQ-1 measured after 24 hrs by MTT assay.
Assay [5] concerns HL-60. The experiment in a line: Induction of myeloid differentiation in human HL-60 cells at 50 nM in combination with 20 nM chaetocin measured after 12 hrs by Liu's staining method. The method in brief: as §1
In assay [6] the test system is U-937. The experiment in a line: Induction of myeloid differentiation in human U-937 cells at 50 nM in combination with 20 nM chaetocin measured after 12 hrs by Liu's staining method. The method in brief:
as §1

Calls of active or inactive are those of the source. The calls are words filed in the database; no cut-off is given here.

Turning to `CN1C(=O)[C@@]23C[C@]4([C@]56C[C@@]78SS[C@@](CO)(C(=O)N7[C@H]5Nc5ccccc56)N(C)C8=O)c5ccccc5N[C@@H]4N2C(=O)[C@]1(CO)SS3.Cc1sc2c(c1C)C(c1ccc(Cl)cc1)=N[C@@H](CC(=O)OC(C)(C)C)c1nnc(C)n1-2`, the result in assay [1] and in assay [4] was Active. Further, the outcome in assay [2], in assay [3], in assay [5] and in assay [6] was inactive.

(Values after ChEMBL document CHEMBL5674867, “The SUV39H1 inhibitor chaetocin induces differentiation and shows synergistic cytotoxicity with other epigenetic drugs in acute myeloid leukemia cells” (Blood Cancer J, 2015).)
